UBC9 SUMO inh = inhibitors of in vitro SUMOylation cascade, primary screen, biochemical, HTRF, uHTS | SUMO-conjugating enzyme UBC9 (Homo sapiens), P63279 | HTRF SUMOylation assay, SAE1/SAE2 + UBC9 | inhibition, % at 35 µM | 290,000 compounds, 0.36% hits; in the data active means inhibition above about 50%, passing the limit was not always enough
Target sequence (P63279 whole entry, looked up): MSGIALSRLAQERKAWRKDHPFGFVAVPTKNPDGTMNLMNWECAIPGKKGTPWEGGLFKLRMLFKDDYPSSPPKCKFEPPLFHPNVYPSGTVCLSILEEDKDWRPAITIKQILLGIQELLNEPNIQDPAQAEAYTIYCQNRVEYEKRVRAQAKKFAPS
APOBEC3A inh = APOBEC3A ssDNA deaminase inhibitors, primary screen, selectivity assay for APOBEC3G inhibitor project, biochemical, FAM/TAMRA oligo cleavage fluorescence; 330,000 compounds, 0.41% hits; inhibition, % at 20 µM; DNA dC->dU-editing enzyme APOBEC-3A (Homo sapiens), P31941; recombinant A3A, FAM/TAMRA ssDNA deamination fluorescence;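 active means at least 40% inhibition at 20 µM here, with at most 30% in a related deaminase screen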
PfG6PD inh = PfG6PD enzyme inhibitors, primary screen, biochemical, fluorescence intensity, uHTS; inhibition, % at 20 µM; AID 504690, 2011; glucose-6-phosphate dehydrogenase-6-phosphogluconolactonase (Plasmodium falciparum 3D7); 350,000 compounds, 0.78% hits; PfGluPho enzyme, NADPH resazurin-diaphorase fluorescence;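 active means inhibition reaching at least a set limit at 20 µM in the primary screen, cut at about 59% in these data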
M18AAP inhibitor = PfM18AAP inhibitors, malaria aminopeptidase, primary screen, biochemical, QFRET, recombinant enzyme. inhibition, % at 7.35 µM. 290,000 compounds, 1.2% hits. M18 aspartyl aminopeptidase (Plasmodium falciparum 3D7). H-Glu-NHMec fluorogenic cleavage;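 active means inhibition above the campaign mean inhibition over all tested compounds plus 3 SD, cut at about 28% in these data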
APOBEC3G inh = APOBEC3G DNA deaminase inhibitors, primary screen, biochemical, fluorescence, single-stranded DNA substrate, uHTS. DNA dC->dU-editing enzyme APOBEC-3G (Homo sapiens), Q9HC16. recombinant A3G, ssDNA deamination FAM/TAMRA fluorescence. inhibition, % at 20 µM. 330,000 compounds, 0.28% hits. AID 493012, 2011;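 active means inhibition of at least 40% at 20 µM, with no more than 30% in the related APOBEC3A deaminase screen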
Target sequence (Q9HC16 whole entry, looked up): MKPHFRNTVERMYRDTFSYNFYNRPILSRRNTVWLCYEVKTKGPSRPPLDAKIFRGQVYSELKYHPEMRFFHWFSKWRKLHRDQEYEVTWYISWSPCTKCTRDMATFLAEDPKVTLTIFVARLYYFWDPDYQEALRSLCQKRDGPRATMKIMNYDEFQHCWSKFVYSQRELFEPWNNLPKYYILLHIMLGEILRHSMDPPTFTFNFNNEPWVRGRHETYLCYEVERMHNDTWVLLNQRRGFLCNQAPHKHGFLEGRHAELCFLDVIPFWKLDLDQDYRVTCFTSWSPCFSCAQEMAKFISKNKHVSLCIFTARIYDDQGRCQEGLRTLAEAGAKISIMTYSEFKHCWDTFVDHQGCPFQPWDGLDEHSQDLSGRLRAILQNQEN
HKDC1 inhibitor = HKDC1 hexokinase inhibitors, primary screen, biochemical, fluorescence, uHTS; Q2TB90; recombinant HKDC1, G6PDH/diaphorase resazurin coupled fluorescence; inhibition, % at 20 µM; 340,000 compounds, 0.16% hits; AID 493160, 2011;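 active means inhibition above about 35% when tested at 20 µM, limit read from the data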
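Material – in-house recombinant HK5 (HKDC1) enzyme · Quantity – HKDC1 at 5 µg/mL · Buffer or medium – pH 8.0 Tris buffer with 10 mM MgCl2 · Reagent – glucose with 1 mM ATP · Dosing – single 20 µM dose · Times – reaction time 90 min, room temperature, protected from light · Technique – resorufin fluorescence at 613 nm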
PfG6PD confirm = PfG6PD inhibitors, hit retest, confirmation, biochemical, fluorescence intensity, single concentration; 2,400 compounds, 34% hits; inhibition, % at 20 µM; shares compounds with PfG6PD inh; recombinant PfGluPho, NADPH-diaphorase-resazurin fluorescence;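 active means inhibition of at least 50% at 20 µM in any single replicate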
Diaphorase 10uM = diaphorase inhibitors and chemical oxidizers, confirmation, counter-screen for P. falciparum G6PD inhibitor project, biochemical, fluorescence intensity, 10 µM NADPH. shares compounds with PfG6PD inh. diaphorase-coupled resazurin reduction, NADPH 10 uM. inhibition, % at 20 µM. 820 compounds, 39% hits;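 active means average inhibition reaching 50% or more with the compound at 20 µM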;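 further: resorufin red fluorescence formed as diaphorase reduces resazurin using NADPH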
Diaph ctr 30uM = diaphorase inhibitors and chemical oxidizers, confirmation, counter-screen for P. falciparum G6PD inhibitor project, biochemical, fluorescence intensity, 30 µM NADPH. 820 compounds, 29% hits. AID 504863, 2011. inhibition, % at 20 µM. shares compounds with PfG6PD inh. Diaphorase/resazurin coupled assay, resorufin fluorescence;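 active means inhibition averaging 50% or more, tested at 20 µM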
Of the large screens only hits and unclear results are named; the others gave an inactive call (follow-up assays come after a bar, where shown). A selection: hits, their analogues and other compounds. The true share with any hit is near 2.4%.

Cn1ncc(Br)c1C(=O)N/N=C/c1cccc(OC2CSC2)c1	PfG6PD inh 115 | PfG6PD confirm 91 | Diaphorase 10uM 91 | Diaph ctr 30uM 81
COc1cccc(-c2c(C(=O)N/N=C/c3ccc(C)s3)nnn2-c2nonc2N)c1	PfG6PD inh 98 | PfG6PD confirm 50 | Diaphorase 10uM 65 | Diaph ctr 30uM inactive
O=S(=O)(c1cc(C(F)(F)F)ccc1Cl)N1CCN(c2ncnc3ccccc23)CC1	none (no result: UBC9 SUMO inh, M18AAP inhibitor)
COC(=O)c1c(NS(=O)(=O)c2ccccc2)csc1C	PfG6PD inh 91 | PfG6PD confirm 78 | Diaphorase 10uM 72 | Diaph ctr 30uM 56
CCOc1cccc(-c2c(C(=O)N/N=C/c3sccc3C)nnn2-c2nonc2N)c1	PfG6PD inh 87 | PfG6PD confirm inactive
O=C(O)c1ccc(N2CC3CC(C2)c2cccc(=O)n2C3)c(NC(=S)Nc2ccc(Cl)cc2Cl)c1 (stereo unspecified)	PfG6PD inh 59 | PfG6PD confirm inactive
O=C(N/N=C1\CCCc2ccccc21)c1ccccc1Cl	none
COc1cc(NC(=O)C/C(C)=N/NC(=O)C2CCCCC2)c(OC)cc1Cl	none
Clc1ccc2nc(SCc3nnc(-c4ccccc4)o3)[nH]c2c1	PfG6PD inh 113 | PfG6PD confirm inactive
CCOC(=O)c1c2ccc(OCC(=O)N/N=C/c3ccc(C)cc3)cc2n2ccccc12	none (no result: UBC9 SUMO inh)
Cc1nc(SCC(=O)Nc2ccc(C)c(F)c2)c2oc3ccccc3c2n1	none
Cc1ccc(C)c2sc(NC(=O)c3ccc(N4CCCCC4)c([N+](=O)[O-])c3)nc12	none
N#Cc1c(-c2ccco2)c2c([nH]c1=S)CCCC2	PfG6PD inh 71 (no result: M18AAP inhibitor) | PfG6PD confirm inactive
CCCCOC(=O)C1=C(C)Nc2ncnn2C1c1ccc(OCC)c(OC)c1 (stereo unspecified)	PfG6PD inh 62 | PfG6PD confirm inactive
O=S(=O)(c1ccccc1)N1CCN=C1SCc1ccc(Cl)cc1	none
O=C(NC1CCCCCC1)C(=O)NC1CC1	none
N#C/C(=C/c1ccc(N2CCCCCC2)o1)c1cccc(F)c1	PfG6PD inh 65 | PfG6PD confirm inactive
CCc1ccccc1OCC(=O)Nc1ccc(N2CCCC2)cc1C	none (no result: UBC9 SUMO inh, M18AAP inhibitor)
O=[N+]([O-])c1ccc(-c2ccc(C=Nc3cccc4ccccc34)o2)cc1	none
CCN(CC)CCCNc1ccc2ncn3c4ccc(O)cc4c(=O)c1c23	PfG6PD inh 80 (no result: UBC9 SUMO inh, APOBEC3A inh, M18AAP inhibitor, APOBEC3G inh) | PfG6PD confirm inactive
CC(=O)c1cccc(OCC(O)CNCC2CCCCC2)c1 (stereo unspecified)	none (no result: APOBEC3A inh, APOBEC3G inh)
COCCN=C1N[C@@H](c2ccccc2)C(C(=O)OC)=C(C)N1Cc1ccccc1	none
Cc1ccc(S(=O)(=O)N2CCN(C(=O)Cc3ccc(S(=O)(=O)N4CCOCC4)s3)CC2)cc1	none
COc1ccc(N2CCN(C(=O)CNC(=O)c3ccc4ccccc4c3)CC2)cc1	none (no result: UBC9 SUMO inh, M18AAP inhibitor)
COc1ccc(NC(=O)c2oc3ccccc3c2NC(=O)C2CC2)c(OC)c1	none
CC(=O)Nc1ccc2sn(-c3ccccc3)c(=O)c2c1	PfG6PD inh 126 (no result: UBC9 SUMO inh, APOBEC3A inh, M18AAP inhibitor, APOBEC3G inh, HKDC1 inhibitor) | PfG6PD confirm 105 | Diaphorase 10uM inactive | Diaph ctr 30uM inactive
O=C(NC(c1ccc(Cl)cc1)c1cc(Cl)c2cccnc2c1O)c1cccnc1 (stereo unspecified)	none (no result: APOBEC3A inh, APOBEC3G inh)
CCCCN1C(=O)C2ON(c3ccccc3C)C(c3ccco3)C2C1=O (stereo unspecified)	PfG6PD inh 73 | PfG6PD confirm inactive
O=C(c1cc(Cl)ccc1Cl)N1CCN(Cc2ccccc2)CC1	none
COc1ccc(OC)c(/C=N/NC(=O)CNC(=O)c2cccc3ccccc23)c1	PfG6PD inh 99 | PfG6PD confirm 74 | Diaphorase 10uM 63 | Diaph ctr 30uM 62
COc1ccc2nc(C)cc(SCC(=O)N/N=C/c3ccccc3)c2c1	none | PfG6PD confirm inactive
COc1cccc(C(=O)Nc2ccc(NC(=O)c3ccco3)c(Cl)c2)c1	PfG6PD inh 70 | PfG6PD confirm inactive
CC(=O)c1sc2nc(C)c3c(c2c1N)CCCC3	none
Fc1ccc(NC(=S)Nc2cccc3cnccc23)cc1	none
CC(C)N(CC#CCC(O)(c1ccccc1)c1ccccc1)CCO	none
CCOC(=O)COn1c(-c2cccc(Cl)c2)nc2ccc([N+](=O)[O-])cc21	PfG6PD inh 110 | PfG6PD confirm inactive
COc1ccccc1/C=N/NC(=O)CC(=O)NCc1ccccc1	PfG6PD inh 105 | PfG6PD confirm 86 | Diaphorase 10uM 93 | Diaph ctr 30uM 82
CCOc1ccc(/C=C2\CCc3ccccc3C2=O)cc1	none
O=C(N/N=C/c1ccncc1)c1cc(-c2ccc(Br)s2)[nH]n1	none
CCN=c1scc(C)n1/N=C/c1ccsc1	none
O=C(CSc1ccc(Cl)cc1)Nc1ncccn1	none
COc1ccc(C(=O)c2c(C(F)(F)F)oc3c2C(=O)c2ccccc2C3=O)cc1OC	PfG6PD inh 80 | PfG6PD confirm 53 | Diaphorase 10uM inactive | Diaph ctr 30uM 52
COc1ccc(N2CC(C(=O)Nc3ccc(S(=O)(=O)Nc4nc(C)cc(C)n4)cc3)CC2=O)cc1 (stereo unspecified)	none
CC(=O)Nc1ccc(C(=O)Nc2nc(-c3cccnc3)cs2)cc1	PfG6PD inh 60 | PfG6PD confirm inactive
CN(CC(=O)O)S(=O)(=O)c1cc(Cl)ccc1Cl	none
O=[N+]([O-])c1cccc(NC(=S)NCc2ccncc2)c1	PfG6PD inh 79 | PfG6PD confirm inactive
O=c1c2cc([N+](=O)[O-])ccc2sn1-c1ccccc1	PfG6PD inh 121 (no result: UBC9 SUMO inh, APOBEC3A inh, M18AAP inhibitor, APOBEC3G inh, HKDC1 inhibitor) | PfG6PD confirm 105 | Diaphorase 10uM inactive | Diaph ctr 30uM inactive

Bioassay records as filed in PubChem.
